Test results: ChEMBL document CHEMBL3525913, “Metabolism-dependent inhibition of CYP3A4 by lapatinib: evidence for formation of a metabolic intermediate complex with a nitroso/oxime metabolite formed via a nitrone intermediate” (Drug Metab Dispos, 2013); call rule not given here
One block for each compound: values may come before it.

How the values were obtained:
Cytochrome P450 3A5 [1] = molecular target: T1, Cytochrome P450 3A5 (Homo sapiens, UniProt P20815); test: Activity of recombinant CYP3A5 (unknown origin) assessed as 6-(5-(aminomethyl)furan-2-yl)-N-(3-chloro-4-(3-fluorobenzyloxy)phenyl)quinazolin-4-amine formation at 50 uM for 30 mins by LC/MS/MS analysis; format: ADME; conditions: recombinant enzyme, 0.5 h
Outline: (§1)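 Lapatinib 50 μM (added in DMSO) incubated 30 min at 37°C in 100 mM potassium phosphate pH 7.4 with HLM 1 mg/mL or recombinant CYP3A4+b5 / CYP3A5+b5 100 pmol/mL. Reaction started with NADPH 1 mM. Protein re-isolated by ultracentrifugation (100,000 x g, 4°C, 60 min), washed (KCl/EDTA), resuspended in phosphate buffer, ±2 mM ferricyanide 10 min 37°C, quenched with acetonitrile, then high-resolution LC/MS profiling.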

CYP3A5 = CYP3A5 (Homo sapiens, UniProt P20815); test: Inhibition of recombinant CYP3A5 (unknown origin)-mediated midazolam 1-hydroxylation at 50 uM; format: ADME; conditions: recombinant CYP3A5, probe midazolam (1-hydroxylation)
Outline: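 Recombinant CYP3A5+b5 (100 pmol/mL) preincubated 30 min at 37°C, pH 7.4, with lapatinib 50 μM and 1 mM NADPH. Solvent controls run alongside. Residual activity measured as midazolam (30 μM, 5 min, 37°C) 1'-hydroxylation by LC/MS/MS at 0.05 mg/mL. Measured directly and after ultracentrifugation (100,000 x g, 60 min) with or without 2 mM ferricyanide (10 min). Normalized to solvent control.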

Cytochrome P450 3A5 [2] = molecular target: T1, Cytochrome P450 3A5; test: Activity of recombinant CYP3A5 (unknown origin) assessed as N-((5-(4-(3-chloro-4-(3-fluorobenzyloxy)phenylamino)quinazolin-6-yl)furan-2-yl)methylene)-2-(methylsulfonyl)ethanamine oxide formation at 50 uM for 30 mins by LC/MS/MS analysis; format: ADME; conditions: recombinant enzyme, 0.5 h; outline: as §1
Cytochrome P450 3A4 [3] = molecular target: T2, Cytochrome P450 3A4 (Homo sapiens, UniProt P08684); test: Activity of recombinant CYP3A4 (unknown origin) assessed as N-(3-chloro-4-(3-fluorobenzyloxy)phenyl)-6-(5-((hydroxy(2 (methylsulfonyl)ethyl)amino)methyl)furan-2-yl)quinazolin-4-amine formation at 50 uM for 30 mins by LC/MS/MS analysis; format: ADME; conditions: recombinant enzyme, 0.5 h; outline: as §1
Liver microsome [4] = test: Drug metabolism in human liver microsomes assessed as N-(3-chloro-4-(3-fluorobenzyloxy)phenyl)-6-(5-((hydroxy(2 (methylsulfonyl)ethyl)amino)methyl)furan-2-yl)quinazolin-4-amine formation at 50 uM for 30 mins by LC/MS/MS analysis; format: ADME; conditions: 0.5 h; outline: as §1
Cytochrome P450 3A4 [5] = molecular target: T2, Cytochrome P450 3A4; test: Activity of recombinant CYP3A4 (unknown origin) assessed as 2-chloro-4-(6-(5-((2-(methylsulfonyl)ethylamino)methyl)furan-2-yl)quinazolin-4-ylamino)phenol formation at 50 uM for 30 mins by LC/MS/MS analysis; format: ADME; conditions: recombinant enzyme, 0.5 h; outline: as §1
Cytochrome P450 3A4 [6] = molecular target: T2, Cytochrome P450 3A4; test: Activity of recombinant CYP3A4 (unknown origin) assessed as 5-(4-(3-chloro-4-(3-fluorobenzyloxy)phenylamino)quinazolin-6-yl)furan-2-carbaldehyde formation at 50 uM for 30 mins by LC/MS/MS analysis; format: ADME; conditions: recombinant enzyme, 0.5 h; outline: as §1
Liver microsome [7] = test: Drug metabolism in human liver microsomes assessed as 6-(5-(aminomethyl)furan-2-yl)-N-(3-chloro-4-(3-fluorobenzyloxy)phenyl)quinazolin-4-amine formation at 50 uM for 30 mins by LC/MS/MS analysis; format: ADME; conditions: 0.5 h; outline: as §1
Cytochrome P450 3A4 [8] = molecular target: T2, Cytochrome P450 3A4; test: Activity of recombinant CYP3A4 (unknown origin) assessed as 5-(4-(3-chloro-4-(3-fluorobenzyloxy)phenylamino)quinazolin-6-yl)furan-2-carbaldehyde oxime formation at 50 uM for 30 mins by LC/MS/MS analysis; format: ADME; conditions: recombinant enzyme, 0.5 h; outline: as §1
Liver microsome [9] = test: Drug metabolism in human liver microsomes assessed as (5-(4-(3-chloro-4-(3-fluorobenzyloxy)phenylamino)quinazolin-6-yl)furan-2-yl)methanol formation at 50 uM for 30 mins by LC/MS/MS analysis; format: ADME; conditions: 0.5 h; outline: as §1
CYP3A4 [10] = molecular target: T3, CYP3A4 (Homo sapiens, UniProt P08684); test: Inhibition of CYP3A4-mediated midazolam 1-hydroxylation in human liver microsomes at 50 uM; format: ADME; conditions: probe midazolam (1-hydroxylation)
Outline: (§2)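 30 min preincubation with 50 μM test compound (DMSO) and 1 mM NADPH at 37°C in 100 mM potassium phosphate, pH 7.4. Enzyme source was HLM at 1 mg/mL or recombinant CYP3A4 + b5 at 100 pmol/mL. Residual activity assayed with midazolam (30 μM; 5 min; 37°C) at 0.05 mg/mL. 1'-hydroxymidazolam quantified by LC/MS/MS and normalised to solvent controls.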

Cytochrome P450 3A5 [11] = molecular target: T1, Cytochrome P450 3A5; test: Activity of recombinant CYP3A5 (unknown origin) assessed as N-(3-chloro-4-(3-fluorobenzyloxy)phenyl)-6-(5-((hydroxy(2 (methylsulfonyl)ethyl)amino)methyl)furan-2-yl)quinazolin-4-amine formation at 50 uM for 30 mins by LC/MS/MS analysis; format: ADME; conditions: recombinant enzyme, 0.5 h; outline: as §1
Liver microsome [12] = test: Drug metabolism in human liver microsomes assessed as 5-(4-(3-chloro-4-(3-fluorobenzyloxy)phenylamino)quinazolin-6-yl)furan-2-carbaldehyde oxime formation at 50 uM for 30 mins by LC/MS/MS analysis; format: ADME; conditions: 0.5 h; outline: as §1
Liver microsome [13] = test: Drug metabolism in human liver microsomes assessed as 2-chloro-4-(6-(5-(hydroxy(2-(methylsulfonyl)ethylamino)methyl)furan-2-yl)quinazolin-4-ylamino)phenol formation at 50 uM for 30 mins by LC/MS/MS analysis; format: ADME; conditions: 0.5 h; outline: as §1
Cytochrome P450 3A4 [14] = molecular target: T2, Cytochrome P450 3A4; test: Activity of recombinant CYP3A4 (unknown origin) assessed as (5-(4-(3-chloro-4-(3-fluorobenzyloxy)phenylamino)quinazolin-6-yl)furan-2-yl)methanol formation at 50 uM for 30 mins by LC/MS/MS analysis; format: ADME; conditions: recombinant enzyme, 0.5 h; outline: as §1
Cytochrome P450 3A5 [15] = molecular target: T1, Cytochrome P450 3A5; test: Activity of recombinant CYP3A5 (unknown origin) assessed as (5-(4-(3-chloro-4-(3-fluorobenzyloxy)phenylamino)quinazolin-6-yl)furan-2-yl)methanol formation at 50 uM for 30 mins by LC/MS/MS analysis; format: ADME; conditions: recombinant enzyme, 0.5 h; outline: as §1
Liver microsome [16] = test: Drug metabolism in human liver microsomes assessed as N-((5-(4-(3-chloro-4-(3-fluorobenzyloxy)phenylamino)quinazolin-6-yl)furan-2-yl)methylene)-2-(methylsulfonyl)ethanamine oxide formation at 50 uM for 30 mins by LC/MS/MS analysis; format: ADME; conditions: 0.5 h; outline: as §1
Cytochrome P450 3A5 [17] = molecular target: T1, Cytochrome P450 3A5; test: Inhibition of recombinant CYP3A5 (unknown origin)-mediated midazolam 1-hydroxylation at 50 uM in presence of 2 mM ferricyanide; format: ADME; conditions: recombinant enzyme
Outline: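 Recombinant CYP3A5 + b5 (100 pmol/mL) preincubated 30 min at 37°C with test compound (50 μM) in 100 mM potassium phosphate pH 7.4, started with 1 mM NADPH. Then potassium ferricyanide (2 mM final) for 10 min at 37°C, ultracentrifugation, pellet washed. Residual midazolam (30 μM, 5 min, 37°C) 1'-hydroxylation measured by LC/MS/MS, normalized to solvent controls.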

Cytochrome P450 3A4 [18] = molecular target: T2, Cytochrome P450 3A4; test: Activity of recombinant CYP3A4 (unknown origin) assessed as N-((5-(4-(3-chloro-4-(3-fluorobenzyloxy)phenylamino)quinazolin-6-yl)furan-2-yl)methylene)-2-(methylsulfonyl)ethanamine oxide formation at 50 uM for 30 mins by LC/MS/MS analysis; format: ADME; conditions: recombinant enzyme, 0.5 h; outline: as §1
Cytochrome P450 3A5 [19] = molecular target: T1, Cytochrome P450 3A5; test: Activity of recombinant CYP3A5 (unknown origin) assessed as 2-chloro-4-(6-(5-(hydroxy(2-(methylsulfonyl)ethylamino)methyl)furan-2-yl)quinazolin-4-ylamino)phenol formation at 50 uM for 30 mins by LC/MS/MS analysis; format: ADME; conditions: recombinant enzyme, 0.5 h; outline: as §1
Liver microsome [20] = test: Drug metabolism in human liver microsomes assessed as 2-chloro-4-(6-(5-((2-(methylsulfonyl)ethylamino)methyl)furan-2-yl)quinazolin-4-ylamino)phenol formation at 50 uM for 30 mins by LC/MS/MS analysis; format: ADME; conditions: 0.5 h; outline: as §1
Cytochrome P450 3A4 [21] = molecular target: T2, Cytochrome P450 3A4; test: Activity of recombinant CYP3A4 (unknown origin) assessed as 2-chloro-4-(6-(5-(hydroxy(2-(methylsulfonyl)ethylamino)methyl)furan-2-yl)quinazolin-4-ylamino)phenol formation at 50 uM for 30 mins by LC/MS/MS analysis; format: ADME; conditions: recombinant enzyme, 0.5 h; outline: as §1
Cytochrome P450 3A5 [22] = molecular target: T1, Cytochrome P450 3A5; test: Activity of recombinant CYP3A5 (unknown origin) assessed as 5-(4-(3-chloro-4-(3-fluorobenzyloxy)phenylamino)quinazolin-6-yl)furan-2-carbaldehyde oxime formation at 50 uM for 30 mins by LC/MS/MS analysis; format: ADME; conditions: recombinant enzyme, 0.5 h; outline: as §1
Cytochrome P450 3A4 [23] = molecular target: T2, Cytochrome P450 3A4; test: Activity of recombinant CYP3A4 (unknown origin) assessed as 6-(5-(aminomethyl)furan-2-yl)-N-(3-chloro-4-(3-fluorobenzyloxy)phenyl)quinazolin-4-amine formation at 50 uM for 30 mins by LC/MS/MS analysis; format: ADME; conditions: recombinant enzyme, 0.5 h; outline: as §1
Cytochrome P450 3A5 [24] = molecular target: T1, Cytochrome P450 3A5; test: Activity of recombinant CYP3A5 (unknown origin) assessed as 5-(4-(3-chloro-4-(3-fluorobenzyloxy)phenylamino)quinazolin-6-yl)furan-2-carbaldehyde formation at 50 uM for 30 mins by LC/MS/MS analysis; format: ADME; conditions: recombinant enzyme, 0.5 h; outline: as §1
Cytochrome P450 3A5 [25] = molecular target: T1, Cytochrome P450 3A5; test: Activity of recombinant CYP3A5 (unknown origin) assessed as 2-chloro-4-(6-(5-((2-(methylsulfonyl)ethylamino)methyl)furan-2-yl)quinazolin-4-ylamino)phenol formation at 50 uM for 30 mins by LC/MS/MS analysis; format: ADME; conditions: recombinant enzyme, 0.5 h; outline: as §1
CYP3A4 [26] = molecular target: T3, CYP3A4; test: Inhibition of recombinant CYP3A4 (unknown origin)-mediated midazolam 1-hydroxylation at 50 uM; format: ADME; conditions: recombinant CYP3A4, probe midazolam (1-hydroxylation); outline: as §2
Liver microsome [27] = test: Drug metabolism in human liver microsomes assessed as N-((5-(4-(3-chloro-Drug metabolism in human liver microsomes assessed as 5-(4-(3-chloro-4-(3-fluorobenzyloxy)phenylamino)quinazolin-6-yl)furan-2-carbaldehyde formation at 50 uM for 30 mins by LC/MS/MS analysis; format: ADME; conditions: 0.5 h; outline: as §1
Liver microsome [28] = test: Drug level in human liver microsomes treated with lapatinib at 50 uM by LC/MS/MS analysis; format: ADME; outline: as §1
[29] = Retention time of the compound by LC/MS/MS analysis relative to lapatinib; format: physicochemical
Outline: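 Phenyl UPLC column (1.7 μm, 2.1 x 100 mm), 0.1% formic acid in water/acetonitrile, 0.4 mL/min. Gradient: 10% organic for 1 min, to 90% over 13 min, held 0.5 min. Detection by accurate-mass MS. Retention times expressed relative to lapatinib.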

Cytochrome P450 3A4 [30] = molecular target: T2, Cytochrome P450 3A4; test: Activity of recombinant CYP3A4 (unknown origin) assessed as compound formation treated with lapatinib at 50 uM by LC/MS/MS analysis; format: ADME; conditions: recombinant enzyme; outline: as §1
Cytochrome P450 3A5 [31] = molecular target: T1, Cytochrome P450 3A5; test: Activity of recombinant CYP3A5 (unknown origin) assessed as compound formation treated with lapatinib at 50 uM by LC/MS/MS analysis; format: ADME; conditions: recombinant enzyme; outline: as §1

T2 sequence (P08684 whole entry): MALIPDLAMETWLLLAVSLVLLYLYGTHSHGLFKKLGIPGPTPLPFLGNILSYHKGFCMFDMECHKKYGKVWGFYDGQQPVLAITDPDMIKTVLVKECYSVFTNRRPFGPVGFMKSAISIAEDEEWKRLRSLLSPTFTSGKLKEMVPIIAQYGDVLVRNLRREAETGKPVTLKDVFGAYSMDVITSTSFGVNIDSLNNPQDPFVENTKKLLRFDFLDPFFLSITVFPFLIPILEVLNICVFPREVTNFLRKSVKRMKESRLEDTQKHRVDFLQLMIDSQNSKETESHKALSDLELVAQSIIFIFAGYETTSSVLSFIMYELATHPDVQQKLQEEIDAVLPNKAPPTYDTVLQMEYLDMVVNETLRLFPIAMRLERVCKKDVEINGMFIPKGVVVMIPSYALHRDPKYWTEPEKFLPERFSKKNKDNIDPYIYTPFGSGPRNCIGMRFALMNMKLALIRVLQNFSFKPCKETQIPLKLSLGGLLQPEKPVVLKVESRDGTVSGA
T1 sequence (P20815 whole entry): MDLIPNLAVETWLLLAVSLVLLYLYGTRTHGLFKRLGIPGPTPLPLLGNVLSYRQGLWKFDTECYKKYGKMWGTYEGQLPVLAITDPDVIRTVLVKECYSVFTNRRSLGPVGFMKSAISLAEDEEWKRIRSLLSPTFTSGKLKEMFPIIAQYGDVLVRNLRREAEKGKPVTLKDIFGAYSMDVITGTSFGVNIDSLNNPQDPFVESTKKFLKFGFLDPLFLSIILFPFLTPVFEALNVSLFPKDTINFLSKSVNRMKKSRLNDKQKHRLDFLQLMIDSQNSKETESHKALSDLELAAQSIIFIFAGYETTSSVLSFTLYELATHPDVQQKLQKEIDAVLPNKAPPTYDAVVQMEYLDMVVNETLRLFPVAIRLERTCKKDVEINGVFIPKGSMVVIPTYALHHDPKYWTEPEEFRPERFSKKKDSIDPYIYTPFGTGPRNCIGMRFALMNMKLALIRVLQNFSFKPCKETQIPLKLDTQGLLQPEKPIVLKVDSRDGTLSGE
T3 sequence (P08684 whole entry): as the sequence (P08684 whole entry) above
Chain of CYP3A5 (P20815 whole entry): as the sequence (P20815 whole entry) above

Structure (SMILES): CS(=O)(=O)CCNCc1ccc(-c2ccc3ncnc(Nc4ccc(OCc5cccc(F)c5)c(Cl)c4)c3c2)o1 [LAPATINIB]
Drug metabolism (Cytochrome P450 3A5 [1]): metabolite_detected
inhibition at 50 µM (CYP3A5): < 15%
Drug metabolism (Cytochrome P450 3A5 [2]): metabolite_detected
Drug metabolism (Cytochrome P450 3A4 [3]): metabolite_detected
Drug metabolism (Liver microsome [4]): metabolite_detected
Drug metabolism (Cytochrome P450 3A4 [5]): metabolite_detected
Drug metabolism (Cytochrome P450 3A4 [6]): metabolite_detected
Drug metabolism (Liver microsome [7]): metabolite_detected
Drug metabolism (Cytochrome P450 3A4 [8]): metabolite_detected
Drug metabolism (Liver microsome [9]): metabolite_detected
inhibition at 50 µM (CYP3A4 [10]): 45%
Drug metabolism (Cytochrome P450 3A5 [11]): metabolite_detected
Drug metabolism (Liver microsome [12]): metabolite_detected
Drug metabolism (Liver microsome [13]): metabolite_detected
Drug metabolism (Cytochrome P450 3A4 [14]): metabolite_detected
Drug metabolism (Cytochrome P450 3A5 [15]): metabolite_detected
Drug metabolism (Liver microsome [16]): metabolite_detected
inhibition (INH) (Cytochrome P450 3A5 [17]): Active
Drug metabolism (Cytochrome P450 3A4 [18]): metabolite_detected
Drug metabolism (Cytochrome P450 3A5 [19]): metabolite_detected
Drug metabolism (Liver microsome [20]): metabolite_detected
Drug metabolism (Cytochrome P450 3A4 [21]): metabolite_detected
Drug metabolism (Cytochrome P450 3A5 [22]): metabolite_detected
Drug metabolism (Cytochrome P450 3A4 [23]): metabolite_detected
Drug metabolism (Cytochrome P450 3A5 [24]): metabolite_detected
Drug metabolism (Cytochrome P450 3A5 [25]): metabolite_detected
inhibition at 50 µM (CYP3A4 [26]): 45%
Drug metabolism (Liver microsome [27]): metabolite_detected

Drug metabolism (Liver microsome [28]): metabolite_detected
Ratio [29]: 1.13
Drug metabolism (Cytochrome P450 3A4 [30]): metabolite_detected
Drug metabolism (Cytochrome P450 3A5 [31]): metabolite_detected
Structure (SMILES): OCc1ccc(-c2ccc3ncnc(Nc4ccc(OCc5cccc(F)c5)c(Cl)c4)c3c2)o1
